Tests used:
[1] = molecular target: T1, Amine oxidase [flavin-containing] B (Homo sapiens, UniProt P27338); test: Inhibition of human recombinant monoamine oxidase-B assessed as kynuramine conversion to 6-hydroxyquinoline after 20 mins by fluorescence spectrophotometric analysis
T1 sequence (P27338 whole entry): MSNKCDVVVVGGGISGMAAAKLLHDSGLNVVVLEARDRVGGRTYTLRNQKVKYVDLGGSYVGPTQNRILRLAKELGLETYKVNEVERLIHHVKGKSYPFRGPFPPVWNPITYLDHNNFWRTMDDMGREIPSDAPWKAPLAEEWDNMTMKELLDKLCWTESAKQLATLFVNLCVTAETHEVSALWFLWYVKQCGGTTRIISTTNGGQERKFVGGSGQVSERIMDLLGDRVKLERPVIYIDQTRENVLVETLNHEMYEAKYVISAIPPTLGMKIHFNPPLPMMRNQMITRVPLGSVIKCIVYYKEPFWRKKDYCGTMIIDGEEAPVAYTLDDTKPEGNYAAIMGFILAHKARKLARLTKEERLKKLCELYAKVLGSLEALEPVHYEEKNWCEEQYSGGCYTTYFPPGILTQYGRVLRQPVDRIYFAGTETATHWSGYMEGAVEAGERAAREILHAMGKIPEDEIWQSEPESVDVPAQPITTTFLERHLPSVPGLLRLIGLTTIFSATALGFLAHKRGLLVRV

[2] = molecular target: T2, Amine oxidase [flavin-containing] A (Homo sapiens, UniProt P21397); test: Inhibition of human recombinant monoamine oxidase-A assessed as kynuramine conversion to […] after 20 mins by fluorescence spectrophotometric analysis
T2 sequence (P21397 whole entry): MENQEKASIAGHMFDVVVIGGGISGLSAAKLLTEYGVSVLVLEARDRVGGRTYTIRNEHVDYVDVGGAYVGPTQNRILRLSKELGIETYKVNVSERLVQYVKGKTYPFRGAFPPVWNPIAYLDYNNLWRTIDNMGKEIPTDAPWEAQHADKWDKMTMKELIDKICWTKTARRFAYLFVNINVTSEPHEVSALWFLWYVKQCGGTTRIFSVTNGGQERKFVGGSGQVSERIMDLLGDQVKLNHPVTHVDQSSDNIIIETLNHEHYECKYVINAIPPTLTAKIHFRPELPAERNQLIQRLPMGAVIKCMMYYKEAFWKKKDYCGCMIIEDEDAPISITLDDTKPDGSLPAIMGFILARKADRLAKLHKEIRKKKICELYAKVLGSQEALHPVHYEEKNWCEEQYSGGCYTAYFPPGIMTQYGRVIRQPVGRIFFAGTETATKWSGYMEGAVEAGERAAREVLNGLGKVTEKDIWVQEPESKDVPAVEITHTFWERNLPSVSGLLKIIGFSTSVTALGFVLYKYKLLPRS

[3] = organism: Homo sapiens; test: Selectivity index, ratio of IC50 for human recombinant monoamine oxidase-A to IC50 for human recombinant monoamine oxidase-B
Summary of the method: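 Selectivity for MAO-B, given as IC50(MAO-A)/IC50(MAO-B). Both IC50s came from recombinant human enzymes, with kynuramine oxidation to fluorescent […] read at ex 310 / em 400 nm in alkaline medium.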

[4] = molecular target: T2, Amine oxidase [flavin-containing] A; test: Competitive inhibition of human recombinant monoamine oxidase-A using kynuramine as substrate by Cheng and Prusoff equation analysis
[5] = molecular target: T2, Amine oxidase [flavin-containing] A; test: Competitive inhibition of human recombinant monoamine oxidase-A using kynuramine as substrate by Lineweaver-Burk plot analysis
Summary of the method: (§1)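 Recombinant human MAO-A or MAO-B with kynuramine as substrate. Initial rates were recorded at 4 substrate concentrations, without inhibitor and with three inhibitor concentrations. Lineweaver–Burk (1/v vs 1/[S]) plots were built from these rates. Product […] was read by fluorescence in alkaline medium (ex 310 nm, em 400 nm).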

[6] = molecular target: T2, Amine oxidase [flavin-containing] A; test: (§2) Reversible inhibition of human recombinant monoamine oxidase-A using kynuramine as substrate assessed as residual enzyme activity treated at 100 times IC50 preincubated for 30 mins prior to substrate addition followed by 100 fold dilution measured after 20 mins by fluorescence spectrophotometric analysis relative to control
[7] = molecular target: T2, Amine oxidase [flavin-containing] A; test: as §2, with “at 10” for “at 100”
[8] = molecular target: T3, Amine oxidase [flavin-containing] B (Rattus norvegicus, UniProt P19643); test: Inhibition of rat brain monoamine oxidase-B
T3 sequence (P19643 whole entry): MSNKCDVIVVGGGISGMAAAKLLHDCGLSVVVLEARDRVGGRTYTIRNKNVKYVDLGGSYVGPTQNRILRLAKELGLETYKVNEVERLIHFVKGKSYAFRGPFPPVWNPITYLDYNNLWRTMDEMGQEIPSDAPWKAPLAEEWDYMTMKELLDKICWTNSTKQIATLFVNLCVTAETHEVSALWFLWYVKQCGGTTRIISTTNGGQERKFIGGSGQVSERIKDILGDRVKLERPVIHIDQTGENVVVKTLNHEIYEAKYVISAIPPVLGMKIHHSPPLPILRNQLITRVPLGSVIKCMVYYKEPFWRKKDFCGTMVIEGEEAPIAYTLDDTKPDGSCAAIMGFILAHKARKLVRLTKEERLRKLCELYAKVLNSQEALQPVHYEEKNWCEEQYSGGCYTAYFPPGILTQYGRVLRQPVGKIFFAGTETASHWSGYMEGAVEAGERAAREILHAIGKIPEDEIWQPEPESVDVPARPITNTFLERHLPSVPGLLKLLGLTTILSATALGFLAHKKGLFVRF

[9] = molecular target: T1, Amine oxidase [flavin-containing] B; test: Ratio of phthalide IC50 to compound IC50 for human recombinant monoamine oxidase-B
[10] = molecular target: T1, Amine oxidase [flavin-containing] B; test: Inhibition of human recombinant monoamine oxidase-B assessed as kynuramine conversion to […] at 100 uM after 20 mins by fluorescence spectrophotometric analysis
[11] = molecular target: T2, Amine oxidase [flavin-containing] A; test: as §2, with “Irreversible inhibition” for “Reversible inhibition”, “at 10” for “at 100”
[12] = molecular target: T1, Amine oxidase [flavin-containing] B; test: Competitive inhibition of human recombinant monoamine oxidase-B using kynuramine as substrate by Morrison equation analysis
[13] = molecular target: T1, Amine oxidase [flavin-containing] B; test: Competitive inhibition of human recombinant monoamine oxidase-B using kynuramine as substrate by Lineweaver-Burk plot analysis; summary of the method: as §1
[14] = molecular target: T1, Amine oxidase [flavin-containing] B; test: as §2, with “oxidase-B” for “oxidase-A”
[15] = molecular target: T1, Amine oxidase [flavin-containing] B; test: Competitive inhibition of human recombinant monoamine oxidase-B using kynuramine as substrate by Cheng and Prusoff equation analysis
[16] = molecular target: T1, Amine oxidase [flavin-containing] B; test: as §2, with “monoamine oxidase-B” for “monoamine oxidase-A”, “at 10” for “at 100”
[17] = molecular target: T1, Amine oxidase [flavin-containing] B; test: Quasi-reversible inhibition of human recombinant monoamine oxidase-B using kynuramine as substrate treated at 10 to 100 times IC50 preincubated for 30 mins prior to substrate addition followed by 100 fold dilution measured after 20 mins by fluorescence spectrophotometric analysis

Row | Structure (SMILES) | IC50 [1] | IC50 [2] | Ratio IC50 [3] | other results
1 | O=C1OCc2ccccc21 | 28600 nM | 44900 nM | 1.6 | –
2 | O=C1OCc2ccc(OCCOc3ccccc3)cc21 | 18 nM | 1910 nM | 106 | –
3 | O=C1OCc2ccc(OCC3CCCCC3)cc21 | 12 nM | 185 nM | 16 | –
4 | O=C1OCc2ccc(OCCOc3ccc(Cl)cc3)cc21 | 11 nM | 137 nM | 13 | –
5 | O=C1OCc2ccc(NCc3ccccc3)cc21 | – | 59900 nM | – | inhibition (INH) [10]: Not Active
6 | O=C1OCc2ccc(OCCc3ccc(F)cc3)cc21 | 68 nM | 1070 nM | 16 | –
7 | Cc1ccc(CCOc2ccc3c(c2)C(=O)OC3)cc1 | 81 nM | 7330 nM | 90 | –
8 | C#CCN(C)Cc1ccccc1 [PARGYLINE] | – | – | – | Activity [11]: 1%
9 | O=C1OCc2ccc(OCCc3ccc(Cl)cc3)cc21 | 48 nM | 498 nM | 10 | –
10 | O=C1OCc2ccc(OCCOc3ccc(F)cc3)cc21 | 7.4 nM | 323 nM | 43 | –

The next lines start with results.

Row | IC50 [1] | IC50 [2] | Ratio IC50 [3] | Structure (SMILES) | other results
11 | 9 nM | 1060 nM | 118 | Cc1ccc(COc2ccc3c(c2)C(=O)OC3)cc1 | –
12 | 6.2 nM | 96 nM | 16 | O=C1OCc2ccc(OCCCc3ccccc3)cc21 | Ki [4]: 25 nM; Ki [5]: 62 nM; Activity [6]: 45%; Activity [7]: 86%
13 | 24 nM | 1190 nM | 50 | O=C1OCc2ccc(OCc3ccccc3)cc21 | IC50 [8]: 230 nM; Ratio IC50 [9]: 1000
14 | 6.4 nM | 542 nM | 84 | O=C1OCc2ccc(OCc3ccc(F)cc3)cc21 | –
15 | 1.8 nM | 344 nM | 189 | O=C1OCc2ccc(OCc3ccc(I)cc3)cc21 | –
16 | 2.4 nM | 227 nM | 96 | O=C1OCc2ccc(OCc3ccc(Br)cc3)cc21 | –
17 | 12 nM | 240 nM | 20 | O=C1OCc2ccc(OCCOc3ccc(Br)cc3)cc21 | –
18 | 1.4 nM | 304 nM | 214 | O=C1OCc2ccc(OCc3ccc(C(F)(F)F)cc3)cc21 | Ki [12]: 0.46 nM; Ki [13]: 0.7 nM; Activity [14]: 14%; Ki [15]: 0.6 nM; Activity [16]: 68%; inhibition (INH) [17]: Active
19 | 3.5 nM | 629 nM | 180 | O=C1OCc2ccc(OCc3cccc(Br)c3)cc21 | –
20 | 2.8 nM | 172 nM | 61 | O=C1OCc2ccc(OCc3ccc(Cl)cc3)cc21 | –
21 | 47 nM | 3210 nM | 68 | O=C1OCc2ccc(OCCc3ccccc3)cc21 | –
